Results on 7 sequences are retold here after publication PMC5776616 (Experimental and Therapeutic Medicine, 2017).

Where no end group is shown, it is not given here.

Assay [1] relates to S. mutans UA 159. The assay is described as follows: MIC by broth microdilution, planktonic S. mutans UA159. Particulars: for MICs against the S. mutans strains: range over both S. mutans strains (UA159 and GS-5); for increase of antibacterial activity against S. mutans compared with hLF1-11 alone: planktonic S. mutans, from MICs. Type of assay: cell-based, Streptococcus mutans. In a few lines: (§1)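 Strains were grown anaerobically overnight in BHI at 37°C, diluted 1:20 and grown anaerobically 2.5 h to mid-log phase. Two-fold serial peptide dilutions in BHI were set up in 96-well round-bottom plates, and the final inoculum was 1×10^5 CFU/ml. The MIC was reported as the median of at least three independent experiments.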

Assay [2] relates to multi-species biofilm of luc-ldh reporter strain of S. mutans, S. gordonii ATCC-10558 and S. sanguis ATCC-49295. Nature of the assay: Multi-species biofilm. Type of assay: cell-based. Particulars: for growth of S. gordonii and S. sanguis in multi-species biofilm: 5 min after treatment, peptide 128 µg/ml; for relative strength of effect on S. mutans in multi-species biofilm (ranking): order in words: strongest effects, followed by, then, Fig. 2B. The method, boiled down:
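Mid-log cultures were adjusted to 1×10^7 CFU/ml in BHI with 0.5% sucrose (S. mutans luc-ldh reporter), 0.5% glucose (S. gordonii) or 0.5% mannose (S. sanguis). Wells were spun and grown anaerobically 4 h at 37°C into biofilm. Peptide in PBS was added at a final 128 µg/ml, then replaced with sugar-containing BHI. OD600 was read at 5–120 min, and S. mutans RLU after adding 1 mM D-luciferin. Groups were compared by one-way ANOVA.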

Assay [3] relates to S. sanguis ATCC-49295. The assay is described as follows: MIC by broth microdilution, planktonic S. sanguis. The format is cell-based, Streptococcus sanguis. In a few lines:
as §1

In assay [4] the test system is S. gordonii ATCC-10558. Nature of the assay: MIC by broth microdilution, planktonic S. gordonii. The format is cell-based, Streptococcus gordonii. In a few lines:
as §1

In assay [5] the test system is S. mutans UA 159. Nature of the assay: Differential protein expression. Type of assay: cell-based, Streptococcus mutans. The method, boiled down:
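Mid-log S. mutans UA 159 (BHI, anaerobic, 1×10^6 CFU/ml) was exposed to test peptide at 20 µg/ml or an equal volume of sterile water, anaerobically at 37°C for 1 h. Cells were pelleted at 4°C and lysed with lysozyme plus protease inhibitors, on ice with sonication. Protein was cleaned, quantified and CyDye minimal-labelled. Spots were identified by positive-ion reflection MALDI-TOF-MS over m/z 700–4,000.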

[6] abbreviates: S. mutans UA 159, C11H 20 µg/ml 1 h vs water control, gi|24379038.

For “GRRRRSVQWCA [hLF1-11, reference compound]”, the “MICs against the S. mutans strains” value in assay [1] (planktonic) lay in the range of 37.33 to 48.00 µg/mL. Moreover, the “growth of S. gordonii and S. sanguis in multi-species biofilm” value (“growth of S. gordonii and S. sanguis” below) in assay [2] is listed as “not affected”.
As to LSTFFRLFNGRRRRSVQWCA [C12H], the “increase of antibacterial activity against S. mutans compared with hLF1-11 alone” value (“increase of antibacterial activity” below) in assay [1] is 3–4 times. In assay [1] (planktonic), the “MICs against the S. mutans strains” value lay within 10.67 to 13.33 µg/mL. Moreover, in assay [2], the “growth of S. gordonii and S. sanguis” value is on record as “not affected”; the “relative strength of effect on S. mutans in multi-species biofilm (ranking)” value (shortened to “relative strength of effect on S. mutans”) is given as “strongest effects”.
LSTFFRLFN [C12] yielded an MIC against S. sanguis in assay [3] above 256 µg/mL. The sequence also came in with an MIC against S. mutans in assay [1] (planktonic) above 256 µg/mL. This sequence displayed an MIC against S. gordonii in assay [4] above 256 µg/mL. In assay [2], the “growth of S. gordonii and S. sanguis” value is recorded as “not affected”.
With LSTFFRLFNRSFTQGRRRRSVQWCA [C14H], in assay [1], the “increase of antibacterial activity” value is 3–4 times. Besides, the “MICs against the S. mutans strains” value in assay [1] (planktonic) lay within 10.67 to 13.33 µg/mL. The “growth of S. gordonii and S. sanguis” value in assay [2] is recorded as “not affected”.
The like results for STFFRLFNRSFTQGRRRRSVQWCA [C13H] were, in that order, 3–4 times, 10.67 to 13.33 µg/mL and “not affected”.
Turning to TFFRLFNRSFTGRRRRSVQWCA [C11H], the “increase of antibacterial activity” value in assay [1] is 3–4 times. Moreover, the “MICs against the S. mutans strains” value in assay [1] (planktonic) lay in the range of 10.67 to 13.33 µg/mL. In addition, the “Average ration: Heat shock protein GrpE (HSP-70 cofactor) (master no. 1781)” value in assay [5] (S. mutans UA 159, C11H 20 µg/ml 1 h vs water control, gi|24378605) was −4.2. In addition, in assay [5] (S. mutans UA 159, C11H 20 µg/ml 1 h vs water control, gi|24378953), the “Average ration: NAD synthetase (master no. 1628)” value is recorded as −4.12. Besides, in assay [5] (setting [6]), the “Average ration: Putative cell division A protein DivIV (master no. 1355)” value is −8, the “Average ration: Putative cell division protein DivIVA (master no. 1327)” value is reported as −11.09 and the “Average ration: Putative cell division protein DivIVA (master no. 1341)” value is −5.58. Moreover, the “Average ration: Putative 40K cell wall protein precursor (master no. 654)” value in assay [5] (S. mutans UA 159, C11H 20 µg/ml 1 h vs water control, gi|24379086) was −4.75. Also, the “Average ration: Branch ed-chain amino acid aminotransferase (master no. 1241)” value in assay [5] (S. mutans UA 159, C11H 20 µg/ml 1 h vs water control, gi|24379628) was −5.4. Further, the “Average ration: Orotate phosphoribo-syltransferase (master no. 2141)” value in assay [5] (S. mutans UA 159, C11H 20 µg/ml 1 h vs water control, gi|24379645) is reported as −4.63. The “Average ration: Putative dTDP-4-keto-L-rhamnose reductase (master no. 2068)” value in assay [5] (S. mutans UA 159, C11H 20 µg/ml 1 h vs water control, gi|24379857) is recorded as −5.54. In assay [5] (S. mutans UA 159, C11H 20 µg/ml 1 h vs water control, gi|24380004), the “Average ration: Ribosome recycling factor (master no. 2072)” value is −4.7. In assay [5] (S. mutans UA 159, C11H 20 µg/ml 1 h vs water control, gi|24380090), the “Average ration: Hypothetical protein SMU.1716c (master no. 2188)” value is reported as −6.14. Besides, the “Average ration: Putative trans-2-enoyl-ACP reductase (master no. 1551)” value in assay [5] (S. mutans UA 159, C11H 20 µg/ml 1 h vs water control, gi|24380114) was −4.34. Also, the “Average ration: Hypothetical protein SMU.1760c (master no. 1506)” value in assay [5] (S. mutans UA 159, C11H 20 µg/ml 1 h vs water control, gi|24380128) is recorded as −5.93. For the same sequence, the “Average ration: Hypothetical protein SMU.1789c (master no. 1576)” value in assay [5] (S. mutans UA 159, C11H 20 µg/ml 1 h vs water control, gi|24380155) was −6.04. In addition, the “Average ration: Elongation factor P (master no. 2035)” value in assay [5] (S. mutans UA 159, C11H 20 µg/ml 1 h vs water control, gi|24380208) is −4.19. Also, the “Average ration: Single-strand DNA-binding protein (master no. 2334)” value in assay [5] (S. mutans UA 159, C11H 20 µg/ml 1 h vs water control, gi|24380219) is on record as −5.37. Moreover, the “Average ration: Inositol-5 monophosphate dehydrogenase (master no. 824)” value in assay [5] (S. mutans UA 159, C11H 20 µg/ml 1 h vs water control, gi|24380485) is given as −12.84. Further, in assay [5] (S. mutans UA 159, C11H 20 µg/ml, 1 h), the “21 protein spots with a mean change ratio of 1.5” value is “downregulated”. In assay [2], the “growth of S. gordonii and S. sanguis” value is “not affected”; the “relative strength of effect on S. mutans” value is given as “strongest effects”.
With TFFRLFNRGRRRRSVQWCA [C8H], the “increase of antibacterial activity” value in assay [1] was 3–4 times. In addition, in assay [1] (planktonic), the “MICs against the S. mutans strains” value was 10.67 to 13.33 µg/mL. Also, in assay [2], the “growth of S. gordonii and S. sanguis” value is on record as “not affected”; the “relative strength of effect on S. mutans” value is “then”.
